The record followed here is ChEMBL document CHEMBL1153232, “Synthesis and screening of a CaaL peptide library versus FTase reveals a surprising number of substrates” (Bioorg Med Chem Lett, 2010).

The source made the active and inactive calls. No cut-off for these calls is given here. Peptide text beside a SMILES is read from it. * marks the point of attachment. Dansyl = CN(C)c1cccc2c(S(=O)(=O)*)cccc12

Test [1] deals with Protein farnesyltransferase subunit beta (Homo sapiens) (UniProt P49356). The test can be described thus: Activity at FTase assessed as formation of farnesylated peptide after 60 mins by HPLC. An outline of the steps: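 Peptide (3 μM) with 9 μM FPP and recombinant mammalian FTase (0.05 μM), incubated 60 min. HPLC scored conversion to farnesylated peptide: complete; nearly complete; 25% to 50%; less than 25%; no product.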

For test [2] the target is unchanged. The test can be described thus: Substrate activity for FTase assessed as increase in fluorescence by spectrofluorimetry in presence of farnesyl diphosphate relative to DnGCVLS. More on the design: concentration or dose not given beside the values.
Test [3] shares this target. The test can be described thus: Ratio of kcat to km for FTase in presence of farnesyl diphosphate. Summed up:
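Steady-state kinetics at saturating FPP (10 μM), 0.2-10 μM dansyl peptide, 20-100 nM FTase (at least 5-fold below peptide). Buffer: 50 mM HEPPSO pH 7.8, 5 mM TCEP, 5 mM MgCl2, 25 °C. Peptide preincubated 20 min in buffer, then FTase and FPP added. Fluorescence (ex 340, em 520 nm) followed over time and converted to kcat/KM.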

Sequence of Protein farnesyltransferase subunit beta (Homo sapiens) (P49356 whole entry): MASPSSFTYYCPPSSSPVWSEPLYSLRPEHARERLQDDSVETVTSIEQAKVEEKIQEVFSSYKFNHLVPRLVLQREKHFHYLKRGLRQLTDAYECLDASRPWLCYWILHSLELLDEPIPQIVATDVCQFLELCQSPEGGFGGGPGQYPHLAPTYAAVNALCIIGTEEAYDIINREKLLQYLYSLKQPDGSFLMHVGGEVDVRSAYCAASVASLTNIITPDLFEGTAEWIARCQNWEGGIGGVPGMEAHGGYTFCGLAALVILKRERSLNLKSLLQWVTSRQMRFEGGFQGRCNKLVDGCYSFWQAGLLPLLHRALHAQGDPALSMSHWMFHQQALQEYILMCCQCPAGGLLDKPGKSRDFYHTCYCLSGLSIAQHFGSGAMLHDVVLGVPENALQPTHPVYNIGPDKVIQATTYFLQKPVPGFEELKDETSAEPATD

As to `CC(C)C[C@H](NC(=O)[C@H](CC(N)=O)NC(=O)[C@H](CCC(N)=O)NC(=O)[C@H](CS)NC(=O)CNS(=O)(=O)c1cccc2c(N(C)C)cccc12)C(=O)O` (Dansyl-GCQNL-OH), in test [1], the result was inactive. For the same compound, in test [2], the Activity stood at 0%.

Turning to `CC(C)C[C@H](NC(=O)[C@@H](NC(=O)[C@H](CO)NC(=O)[C@H](CS)NC(=O)CNS(=O)(=O)c1cccc2c(N(C)C)cccc12)[C@@H](C)O)C(=O)O` (Dansyl-GCSTL-OH), in test [1], the result was inactive. Also, the Activity in test [2] came to 0%.

Consider `CC[C@H](C)[C@H](NC(=O)[C@H](CS)NC(=O)[C@H](CS)NC(=O)CNS(=O)(=O)c1cccc2c(N(C)C)cccc12)C(=O)N[C@@H](CC(C)C)C(=O)O` (Dansyl-GCCIL-OH), for which the Ratio in test [3] is 23 mM⁻¹ s⁻¹. In addition, the outcome in test [1] was Active. Moreover, in test [2], the Activity came out at 61%.

Regarding `CC[C@H](C)[C@H](NC(=O)[C@H](C)NC(=O)[C@H](CS)NC(=O)CNS(=O)(=O)c1cccc2c(N(C)C)cccc12)C(=O)N[C@@H](CC(C)C)C(=O)O` (Dansyl-GCAIL-OH), in test [3], the Ratio is 27 mM⁻¹ s⁻¹. In addition, in test [1], the result was Active. The Activity in test [2] was 71%.

As for `CSCC[C@H](NC(=O)[C@H](CC(C)C)NC(=O)[C@H](CS)NC(=O)CNS(=O)(=O)c1cccc2c(N(C)C)cccc12)C(=O)N[C@@H](CC(C)C)C(=O)O` (Dansyl-GCLML-OH), the Ratio in test [3] was determined as 8.1 mM⁻¹ s⁻¹. In test [1], the outcome was Active. Besides, in test [2], the Activity was 9%.

Consider `CC(C)C[C@H](NC(=O)[C@H](CO)NC(=O)[C@H](CS)NC(=O)[C@H](CS)NC(=O)CNS(=O)(=O)c1cccc2c(N(C)C)cccc12)C(=O)O` (Dansyl-GCCSL-OH), for which, in test [1], the outcome was inactive. Also, the Activity in test [2] came out at 0%.

In the case of `CC(C)C[C@H](NC(=O)[C@@H](NC(=O)[C@H](CC(C)C)NC(=O)[C@H](CS)NC(=O)CNS(=O)(=O)c1cccc2c(N(C)C)cccc12)C(C)C)C(=O)O` (Dansyl-GCLVL-OH), the Activity in test [2] is less than 5%.

`CC(C)C[C@H](NC(=O)[C@@H]1CCCN1C(=O)[C@H](Cc1cnc[nH]1)NC(=O)[C@H](CS)NC(=O)CNS(=O)(=O)c1cccc2c(N(C)C)cccc12)C(=O)O` (Dansyl-GCHPL-OH): the outcome in test [1] was inactive. In test [2], the Activity came to 0%.

As to `CC(C)C[C@H](NC(=O)[C@@H](NC(=O)[C@H](CO)NC(=O)[C@H](CS)NC(=O)CNS(=O)(=O)c1cccc2c(N(C)C)cccc12)C(C)C)C(=O)O` (Dansyl-GCSVL-OH), the Activity in test [2] was found to be 0%.

Consider `CC(C)C[C@H](NC(=O)[C@H](C)NC(=O)[C@@H](NC(=O)[C@H](CS)NC(=O)CNS(=O)(=O)c1cccc2c(N(C)C)cccc12)[C@@H](C)O)C(=O)O` (Dansyl-GCTAL-OH), for which the result in test [1] was inactive. Moreover, the Activity in test [2] turned out to be 0%.

Regarding `CC(C)C[C@H](NC(=O)[C@H](CC(C)C)NC(=O)[C@@H](NC(=O)[C@H](CS)NC(=O)CNS(=O)(=O)c1cccc2c(N(C)C)cccc12)[C@@H](C)O)C(=O)O` (Dansyl-GCTLL-OH), the Activity in test [2] stood at 0%.

Turning to `CC[C@H](C)[C@H](NC(=O)[C@H](CC(C)C)NC(=O)[C@H](CS)NC(=O)CNS(=O)(=O)c1cccc2c(N(C)C)cccc12)C(=O)N[C@@H](CC(C)C)C(=O)O` (Dansyl-GCLIL-OH), the result in test [1] was Active. Besides, the Activity in test [2] is less than 5%.

As to `CC[C@H](C)[C@H](NC(=O)[C@@H](NC(=O)[C@H](CS)NC(=O)CNS(=O)(=O)c1cccc2c(N(C)C)cccc12)C(C)C)C(=O)N[C@@H](CC(C)C)C(=O)O` (Dansyl-GCVIL-OH), the Ratio in test [3] amounted to 47 mM⁻¹ s⁻¹. Further, in test [1], the outcome was Active. Also, in test [2], the Activity came to 52%.

As for `CC(C)C[C@H](NC(=O)[C@H](CC(C)C)NC(=O)[C@H](CS)NC(=O)[C@H](CS)NC(=O)CNS(=O)(=O)c1cccc2c(N(C)C)cccc12)C(=O)O` (Dansyl-GCCLL-OH), the Activity in test [2] is less than 5%.

As to `CC(C)C[C@H](NC(=O)[C@H](CC(C)C)NC(=O)[C@H](CCCNC(=N)N)NC(=O)[C@H](CS)NC(=O)CNS(=O)(=O)c1cccc2c(N(C)C)cccc12)C(=O)O` (Dansyl-GCRLL-OH), the Activity in test [2] is less than 5%.

With `CC(C)C[C@H](NC(=O)CNC(=O)CNC(=O)[C@H](CS)NC(=O)CNS(=O)(=O)c1cccc2c(N(C)C)cccc12)C(=O)O` (Dansyl-GCGGL-OH), the outcome in test [1] was inactive. Besides, the Activity in test [2] worked out at 0%.

For `CC[C@H](C)[C@H](NC(=O)[C@H](CS)NC(=O)CNS(=O)(=O)c1cccc2c(N(C)C)cccc12)C(=O)N[C@@H](CC(C)C)C(=O)N[C@@H](CC(C)C)C(=O)O` (Dansyl-GCILL-OH), the Ratio in test [3] was determined as 8 mM⁻¹ s⁻¹. In addition, in test [1], the outcome was Active. Moreover, the Activity in test [2] was 15%.

For the compound `CC(C)C[C@H](NC(=O)[C@H](CCCCN)NC(=O)[C@H](CCC(=O)O)NC(=O)[C@H](CS)NC(=O)CNS(=O)(=O)c1cccc2c(N(C)C)cccc12)C(=O)O` (Dansyl-GCEKL-OH), in test [1], the result was inactive. Besides, in test [2], the Activity worked out at 0%.

Regarding `CSCC[C@H](NC(=O)[C@H](CS)NC(=O)CNS(=O)(=O)c1cccc2c(N(C)C)cccc12)C(=O)N[C@@H](CCC(=O)O)C(=O)N[C@@H](CC(C)C)C(=O)O` (Dansyl-GCMEL-OH), the outcome in test [1] was inactive. For the same compound, the Activity in test [2] came out at 0%.

As to `CC(C)C[C@H](NC(=O)[C@@H](NC(=O)[C@H](CCCCN)NC(=O)[C@H](CS)NC(=O)CNS(=O)(=O)c1cccc2c(N(C)C)cccc12)C(C)C)C(=O)O` (Dansyl-GCKVL-OH), the Activity in test [2] is less than 5%.

With `CC(C)C[C@H](NC(=O)[C@H](C)NC(=O)[C@H](Cc1cnc[nH]1)NC(=O)[C@H](CS)NC(=O)CNS(=O)(=O)c1cccc2c(N(C)C)cccc12)C(=O)O` (Dansyl-GCHAL-OH), the result in test [1] was inactive. For the same compound, in test [2], the Activity amounted to 0%.

Turning to `CC(C)C[C@H](NC(=O)[C@H](CS)NC(=O)CNC(=O)[C@H](CS)NC(=O)CNS(=O)(=O)c1cccc2c(N(C)C)cccc12)C(=O)O` (Dansyl-GCGCL-OH), the result in test [1] was inactive. In test [2], the Activity was determined as 0%.

Regarding `CC(C)C[C@H](NC(=O)[C@H](CC(C)C)NC(=O)[C@H](C)NC(=O)[C@H](CS)NC(=O)CNS(=O)(=O)c1cccc2c(N(C)C)cccc12)C(=O)O` (Dansyl-GCALL-OH), the Activity in test [2] is less than 5%.

`CC(C)C[C@H](NC(=O)[C@H](CC(C)C)NC(=O)[C@H](CO)NC(=O)[C@H](CS)NC(=O)CNS(=O)(=O)c1cccc2c(N(C)C)cccc12)C(=O)O` (Dansyl-GCSLL-OH): the Activity in test [1] was less than 25%; in test [2], 0%.

In the case of `CC(C)C[C@H](NC(=O)[C@H](CC(C)C)NC(=O)[C@H](CCC(N)=O)NC(=O)[C@H](CS)NC(=O)CNS(=O)(=O)c1cccc2c(N(C)C)cccc12)C(=O)O` (Dansyl-GCQLL-OH), the Activity in test [1] was less than 25%; in test [2], 0%.

Regarding `CC(C)C[C@H](NC(=O)[C@H](Cc1ccc(O)cc1)NC(=O)[C@H](C)NC(=O)[C@H](CS)NC(=O)CNS(=O)(=O)c1cccc2c(N(C)C)cccc12)C(=O)O` (Dansyl-GCAYL-OH), the outcome in test [1] was inactive. The Activity in test [2] came to 0%.

In the case of `CC(C)C[C@H](NC(=O)[C@H](CCC(N)=O)NC(=O)[C@H](CC(C)C)NC(=O)[C@H](CS)NC(=O)CNS(=O)(=O)c1cccc2c(N(C)C)cccc12)C(=O)O` (Dansyl-GCLQL-OH), the Activity in test [1] is less than 25%; in test [2], 0%.

In the case of `CC[C@H](C)[C@H](NC(=O)[C@@H]1CCCN1C(=O)[C@H](CS)NC(=O)CNS(=O)(=O)c1cccc2c(N(C)C)cccc12)C(=O)N[C@@H](CC(C)C)C(=O)O` (Dansyl-GCPIL-OH), the Activity in test [2] is less than 5%.

Turning to `CC(C)C[C@H](NC(=O)[C@H](CC(C)C)NC(=O)[C@@H](NC(=O)[C@H](CS)NC(=O)CNS(=O)(=O)c1cccc2c(N(C)C)cccc12)C(C)C)C(=O)O` (Dansyl-GCVLL-OH), in test [2], the Activity was less than 5%.

In the case of `CC(C)C[C@H](NC(=O)CNC(=O)[C@H](CC(C)C)NC(=O)[C@H](CS)NC(=O)CNS(=O)(=O)c1cccc2c(N(C)C)cccc12)C(=O)O` (Dansyl-GCLGL-OH), the result in test [1] was inactive. Moreover, the Activity in test [2] was determined as 0%.

Regarding `CC(C)C[C@H](NC(=O)[C@@H]1CCCN1C(=O)[C@H](CC(N)=O)NC(=O)[C@H](CS)NC(=O)CNS(=O)(=O)c1cccc2c(N(C)C)cccc12)C(=O)O` (Dansyl-GCNPL-OH), the outcome in test [1] was inactive. The Activity in test [2] was determined as 0%.

Take `CC(C)C[C@H](NC(=O)[C@H](CC(C)C)NC(=O)[C@H](CC(C)C)NC(=O)[C@H](CS)NC(=O)CNS(=O)(=O)c1cccc2c(N(C)C)cccc12)C(=O)O` (Dansyl-GCLLL-OH): the Activity in test [2] was less than 5%.

For the compound `CC(C)C[C@H](NC(=O)[C@H](CCC(N)=O)NC(=O)CNC(=O)[C@H](CS)NC(=O)CNS(=O)(=O)c1cccc2c(N(C)C)cccc12)C(=O)O` (Dansyl-GCGQL-OH), the outcome in test [1] was inactive. In addition, the Activity in test [2] is 0%.

Regarding `CC(C)C[C@H](NC(=O)[C@H](CCC(N)=O)NC(=O)[C@H](CO)NC(=O)[C@H](CS)NC(=O)CNS(=O)(=O)c1cccc2c(N(C)C)cccc12)C(=O)O` (Dansyl-GCSQL-OH), in test [1], the result was inactive. Further, the Activity in test [2] amounted to 0%.

With `CC(C)C[C@H](NC(=O)[C@H](Cc1ccccc1)NC(=O)[C@H](CO)NC(=O)[C@H](CS)NC(=O)CNS(=O)(=O)c1cccc2c(N(C)C)cccc12)C(=O)O` (Dansyl-GCSFL-OH), the outcome in test [1] was inactive. In addition, in test [2], the Activity was determined as 0%.

For the compound `CC(C)C[C@H](NC(=O)CNC(=O)[C@@H](NC(=O)[C@H](CS)NC(=O)CNS(=O)(=O)c1cccc2c(N(C)C)cccc12)C(C)C)C(=O)O` (Dansyl-GCVGL-OH), the result in test [1] was inactive. Also, in test [2], the Activity worked out at 0%.
